# According to ChEMBL document CHEMBL1130344, “Discovery of TBC11251, a potent, long acting, orally active endothelin receptor-A selective antagonist” (J Med Chem, 1997):
# Activity calls are given as the source filed them. No cut-off for these calls is given here.
# How the values were obtained:
# [1] = molecular target: T1, Endothelin receptor type B (Homo sapiens, UniProt P24530); assay: In vitro inhibition of endothelin binding to human Endothelin B receptor using [125I]-labeled ET-1 competition assay
# T1 sequence (P24530 whole entry): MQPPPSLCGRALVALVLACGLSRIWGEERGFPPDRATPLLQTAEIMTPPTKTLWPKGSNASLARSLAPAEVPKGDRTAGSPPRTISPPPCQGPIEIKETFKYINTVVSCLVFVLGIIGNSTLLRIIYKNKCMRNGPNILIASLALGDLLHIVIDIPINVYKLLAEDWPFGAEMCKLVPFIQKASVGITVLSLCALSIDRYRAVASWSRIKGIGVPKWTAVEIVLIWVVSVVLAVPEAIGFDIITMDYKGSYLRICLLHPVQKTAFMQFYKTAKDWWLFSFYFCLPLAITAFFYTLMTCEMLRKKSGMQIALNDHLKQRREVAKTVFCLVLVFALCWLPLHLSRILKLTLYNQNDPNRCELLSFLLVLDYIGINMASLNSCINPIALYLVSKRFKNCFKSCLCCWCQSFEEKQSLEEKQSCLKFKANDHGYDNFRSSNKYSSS
# Method in brief: (§1)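 Membranes in 30 mM HEPES pH 7.4 with 150 mM NaCl, 5 mM MgCl2 and 0.05% bacitracin: […] for ET_B (ET_B from COS 7 cells transfected with human ET_B DNA). Competition against 4 pM [125I]ET-1, 0.25% DMSO final, in triplicate, for 16–18 h at 24 °C. Nonspecific binding with 100 nM ET-1. Bound radioactivity gamma-counted after centrifugation.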
# [2] = molecular target: T2, Endothelin-1 receptor (Homo sapiens, UniProt P25101); assay: In vitro inhibition of endothelin binding to human Endothelin A receptor using [125I]-labeled ET-1 competition assay; method in brief: as §1
# T2 sequence (P25101 whole entry): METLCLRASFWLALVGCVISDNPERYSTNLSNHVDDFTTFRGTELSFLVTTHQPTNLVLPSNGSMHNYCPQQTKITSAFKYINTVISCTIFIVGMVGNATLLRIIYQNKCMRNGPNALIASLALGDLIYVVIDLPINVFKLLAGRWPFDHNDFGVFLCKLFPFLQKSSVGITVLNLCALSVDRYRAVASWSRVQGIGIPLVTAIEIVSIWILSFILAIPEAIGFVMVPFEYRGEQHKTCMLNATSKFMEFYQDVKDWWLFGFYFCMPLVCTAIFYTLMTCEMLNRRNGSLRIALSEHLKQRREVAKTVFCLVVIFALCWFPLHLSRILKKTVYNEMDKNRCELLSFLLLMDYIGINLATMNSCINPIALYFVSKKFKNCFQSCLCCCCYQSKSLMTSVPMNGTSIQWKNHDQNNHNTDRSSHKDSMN
# [3] = Oral bioavailability in rat; format: ADME, organism-based; conditions: in vivo
# Method in brief: (§2)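 Rats (48 h post-surgery recovery) received 20–50 mg/kg at 1 mL/kg iv or 10 mL/kg po. Serial caudal-vein blood samples were taken over 24 h, and plasma was stored at -20 °C until assay. Bioavailability came from comparing dose and AUC.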
# [4] = Serum half life in rat; format: ADME, organism-based; method in brief: as §2
# [5] = system: Rattus norvegicus; assay: The compound was tested in vivo for percent inhibition in ET-1 challenge in rats at 60 mg/kg; format: functional
# Method in brief: (§3)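 Male Sprague–Dawley rats (250–350 g) were cannulated (femoral artery/vein) under methohexital, then restrained conscious with 60 min recovery. Autonomic blockade used iv atropine methyl nitrate 3 mg/kg plus propranolol 2 mg/kg. Vehicle was 1 M Tris base or sodium bicarbonate.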
# [6] = Phosphoinositol hydrolysis in TE671 or transfected cos 7 cells; format: functional, cell-based; conditions: read-out: pA2 (converted)
# Method in brief: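 TE 671 or transfected COS 7 cells were grown to confluence, then labelled for 16 h with [3H]myoinositol in inositol-free RPMI with 10% inositol-free FCS at 37 °C, 6% CO2. They were preincubated 10 min in LiCl-containing HEPES buffer pH 7.4 ± test compound, then given ET-1 at varying concentrations for 45 min. Inositol phosphates were extracted with ice-cold methanol (Berridge method), and well protein was measured by BCA.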
# [7] = system: Rattus norvegicus; assay: The compound was tested in vivo for percent inhibition in ET-1 challenge in rats at 15 mg/kg; format: functional; method in brief: as §3
# [8] = system: Rattus norvegicus; assay: The compound was tested in vivo for percent inhibition in ET-1 challenge in rats at 15 mg/kg; not active; format: functional, organism-based; design: dose 15 mg/kg; method in brief: as §3
# [9] = The serum half life of the compound; format: ADME, cell-free
# [10] = Oral bioavailability in dog; format: ADME, organism-based, Canis lupus familiaris; conditions: in vivo
# Method in brief: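 Dogs (7 days post-surgery recovery) were dosed iv at 1 mL/kg via the right saphenous vein, or by oral gavage at 2 mL/kg plus an aqueous flush after overnight fasting. Routes were crossed over 7 days later. Plasma levels were followed over 24 h, and bioavailability came from comparing dose and AUC.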
# [11] = molecular target: T2, Endothelin-1 receptor; assay: Binding affinity against human Endothelin A receptor
# [12] = system: Rattus norvegicus; assay: In vivo efficacy in acute hypoxia induced pulmonary hypertension in rats following oral administration; format: functional, organism-based
# [13] = system: Rattus norvegicus; assay: In vivo efficacy in acute hypoxia induced pulmonary hypertension in rats following intravenous administration; format: functional, organism-based
SMILES,IC50 [1] [nM],IC50 [2] [nM],other results
Cc1noc(NS(=O)(=O)c2ccsc2C(Cc2ccc3c(c2)OCO3)N(C)C)c1Cl (stereo not given),> 100000,21000,–
Cc1noc(NS(=O)(=O)c2ccsc2C(=O)Cc2ccc3c(c2)OCO3)c1Cl,7000,18,bioavailability [3]: 30%; half-life [4]: 1.5 h; inhibition in vivo at 60 mg/kg [5]: 41%; Kb [6]: 178 nM
Cc1noc(NS(=O)(=O)c2ccsc2C(=O)Cc2ccc3c(c2)OCO3)c1C,27200,–,–
CC(=O)c1c(NC(=O)c2sccc2S(=O)(=O)Nc2onc(C)c2Cl)ccc2c1OCO2,32600,10,bioavailability [3]: 27%; half-life [4]: 2.5 h; inhibition in vivo at 15 mg/kg [7]: 18%
Cc1noc(NS(=O)(=O)c2ccsc2C(=O)Nc2ccc3c(c2)OCO3)c1Br,–,–,bioavailability [3]: 0%; half-life [4]: < 0.5 h; inhibition [8]: inactive
Cc1cc2c(cc1CC(=O)c1sccc1S(=O)(=O)Nc1onc(C)c1C)OCO2,–,–,bioavailability [3]: 100%; half-life [4]: 7 h; inhibition in vivo at 15 mg/kg [7]: 33%
COc1ccc(NC(=O)c2sccc2S(=O)(=O)Nc2onc(C)c2Cl)c(C)c1,–,–,half-life [9]: < 9 min; inhibition in vivo at 15 mg/kg [7]: 33%
Cc1noc(NS(=O)(=O)c2ccsc2C(=O)Nc2ccc3c(c2C)OCO3)c1Cl,355000,3,inhibition in vivo at 15 mg/kg [7]: 14%
Cc1ccc(C)c(CC(=O)c2sccc2S(=O)(=O)Nc2onc(C)c2Cl)c1,–,7.2,–
Cc1ccc(CC(=O)c2sccc2S(=O)(=O)Nc2onc(C)c2Br)cc1,–,20,–
Cc1ccc(CC(=O)c2sccc2S(=O)(=O)Nc2onc(C)c2C)cc1,29200,27,–
Cc1noc(NS(=O)(=O)c2ccsc2C(=O)c2ccc3c(c2)OCO3)c1Br,15400,2000,–
Cc1noc(NS(=O)(=O)c2ccsc2C(=O)Cc2ccc3c(c2)OCO3)c1Br,–,14,–
CC#N.Cc1noc(NS(=O)(=O)c2ccsc2C(=O)Cc2cc3c(cc2C#N)OCO3)c1Cl,723,1.3,inhibition in vivo at 15 mg/kg [7]: 52%; Kb [6]: 10 nM
Cc1cc2c(cc1CC(=O)c1sccc1S(=O)(=O)Nc1onc(C)c1Cl)OCO2 [SITAXENTAN],9800,1.4,bioavailability [10]: 90%; bioavailability [3]: 60%; half-life [4]: 6.7 h; Ki [11]: 0.43 nM; EC50 [12]: 1 mg/kg; inhibition in vivo at 15 mg/kg [7]: 41%; Kb [6]: 10 nM; EC50 [13]: 0.5 mg/kg
Cc1ccc(NC(=O)c2sccc2S(=O)(=O)Nc2onc(C)c2Cl)cc1,–,–,bioavailability [3]: 0%; half-life [4]: < 0.5 h; inhibition [8]: inactive
Cc1noc(NS(=O)(=O)c2ccsc2C2(Cc3ccc4c(c3)OCO4)OCCO2)c1Cl,2100,123,–
Cc1noc(NS(=O)(=O)c2ccsc2C(O)Cc2ccc3c(c2)OCO3)c1Cl (stereo not given),15700,56,–
COc1cc(C#N)c(NC(=O)c2sccc2S(=O)(=O)Nc2onc(C)c2Cl)cc1OC,–,–,bioavailability [3]: 2%; half-life [4]: < 0.15 h; inhibition in vivo at 15 mg/kg [7]: 50%
Cc1noc(NS(=O)(=O)c2ccsc2C(C)(O)Cc2ccc3c(c2)OCO3)c1Cl (stereo not given),> 100000,22200,–
Cc1noc(NS(=O)(=O)c2ccsc2C(=O)NC(=O)c2ccc3c(c2)OCO3)c1Br,37200,887,–
Cc1ccc(CC(=O)c2sccc2S(=O)(=O)Nc2onc(C)c2Cl)c(C)c1,–,0.97,–
Cc1noc(NS(=O)(=O)c2ccsc2C(=O)N2CCN(Cc3ccc4c(c3)OCO4)CC2)c1Cl,–,19600,–
Cc1noc(NS(=O)(=O)c2ccsc2C(=O)Nc2ccc3c(c2C#N)OCO3)c1Cl,40400,3.4,bioavailability [3]: 8%; half-life [4]: 2.5 h; inhibition in vivo at 15 mg/kg [7]: 8%
Cc1ccc(CC(=O)c2sccc2S(=O)(=O)Nc2onc(C)c2Br)c(C)c1,3500,0.76,–
Cc1cc2c(cc1CC(=O)c1sccc1S(=O)(=O)Nc1noc(C)c1Cl)OCO2,3900,–,Kb [6]: 3.39 nM
Cc1noc(NS(=O)(=O)c2ccsc2/C(Cc2ccc3c(c2)OCO3)=N\O)c1Cl,4200,1100,–
COc1cccc(CC(=O)c2sccc2S(=O)(=O)Nc2onc(C)c2Cl)c1,19100,30,–
